In brackets after ≈: the same amount, converted by molar mass. *1 amine or outer side, *2 acyl side, *3 side chain or, on linkers, in order; H or OH if unused. Where a SMILES comes first, the peptide text is derived from it. Bridges are numbered along the chain shown (N, C = ends). [ ]: non-standard residue; d: D form. The star is where a group is joined. hTyr(3S-OH,4S-OH,3'-OSO3H) = N[C@H](C(=O)O)[C@H](O)[C@@H](O)c1ccc(O)c(OS(=O)(=O)O)c1; pTerphenylCO(4''-OnC5H11) = CCCCCOc1ccc(-c2ccc(-c3ccc(C(=O)*)cc3)cc2)cc1; Orn(4R-OH,5R-OH) = O=C([C@H](C[C@@H](O)[C@@H](O)N[*:3])N[*:1])[*:2]; hTyr(3S-OH,4S-OH) = N[C@H](C(=O)O)[C@H](O)[C@@H](O)c1ccc(O)cc1; Pro(3S-OH,4S-Me) = C[C@H]1CN[C@H](C(=O)O)[C@H]1O; X1 = CCCCCOc1ccc(-c2cc(-c3ccc(C(=O)*)cc3)no2)cc1; Gln(3R-OH) = NC(=O)C[C@@H](O)[C@H](N)C(=O)O; Hyp = O=C(O)[C@@H]1C[C@@H](O)CN1

The subject of one data set is Aspergillus fumigatus. As to the kind of experiment: Antifungal activity against Aspergillus fumigatus. Type of data set: functional.
The nature of data set [1]: Volume of distribution in F344 rat at 5 mg/kg, iv administered as single bolus dose. It is filed as ADME, organism-based. Also noted: dose 5 mg/kg, route intravenous. As to conditions: in vivo. A digest of the protocol: (§1)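 F344 males, 10 to 11 weeks old and 223.6 to 243.8 g, got a single 5 mg/kg iv dose of [14C]anidulafungin over about 5 min. Plasma and tissues were collected predose and at 0.083 to 72 h, n = 3 per time point. Parent drug was quantified by HPLC-UV, with LLOQ/ULOQ of 20/5,120 ng/ml in plasma and 220/56,320 ng/g in tissue. Noncompartmental parameters came from a composite mean concentration-time profile.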

The next data set concerns Aspergillus flavus. As to the kind of experiment: Antifungal activity against Aspergillus flavus. Type of data set: functional.
The subject of a further data set is Candida. The data set can be described thus: Antifungal activity against Candida sp. It is filed as functional.
Data set [2] is described as follows: Total body clearance in F344 rat at 5 mg/kg, iv administered as single bolus dose. To be noted: in vivo. More on the design: dose 5 mg/kg, route intravenous. It is filed as ADME, organism-based. A digest of the protocol: as §1
Data set [3] in a line: Ratio of AUC (0 to infinity) in F344 rat lung to AUC (0 to infinity) in F344 rat plasma at 5 mg/kg, iv administered as single bolus dose. It is filed as ADME, organism-based. More on the design: dose 5 mg/kg, route intravenous. To be noted: lung and plasma. A digest of the protocol:
(§2)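 Male F344 rats, 10–11 weeks old, 223.6–243.8 g, given a single IV dose of [¹⁴C]-labelled drug over about 5 min. Tissue and plasma sampled predose and at 0.083–72 h, n = 3 per time point. Parent drug measured by HPLC-UV; tissue LLOQ 220 ng/g, plasma LLOQ 20 ng/ml. AUC0-∞ by noncompartmental analysis of the composite mean profile; ratio is tissue AUC over plasma AUC.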

Data set [4] is described as follows: Ratio of AUC (0 to infinity) in F344 rat liver to AUC (0 to infinity) in F344 rat plasma at 5 mg/kg, iv administered as single bolus dose. Type of data set: ADME, organism-based. To be noted: liver and plasma. Also noted: dose 5 mg/kg, route intravenous. A digest of the protocol: as §2
Data set [5] in a line: Ratio of AUC (0 to infinity) in F344 rat kidney to AUC (0 to infinity) in F344 rat plasma at 5 mg/kg, iv administered as single bolus dose. It is filed as ADME, organism-based. More on the design: dose 5 mg/kg, route intravenous. To be noted: kidney and plasma. A digest of the protocol: as §2
Data set [6] in a line: Ratio of AUC in rat lung to AUC in rat plasma at 1 mg/kg, iv. It is filed as ADME, organism-based. More on the design: dose 1 mg/kg, route intravenous. To be noted: lung and plasma, read-out: Ratio AUC.
Data set [7] in a line: Ratio of AUC in rat kidney to AUC in rat plasma at 1 mg/kg, iv. It is filed as ADME, organism-based. Also noted: dose 1 mg/kg, route intravenous. To be noted: kidney and plasma, read-out: Ratio AUC.
Data set [8] in a line: Ratio of AUC in rat liver to AUC in rat plasma at 1 mg/kg, iv. It is filed as ADME, organism-based. To be noted: liver and plasma, read-out: Ratio AUC. More on the design: dose 1 mg/kg, route intravenous.

In the case of `CCCCCOc1ccc(-c2ccc(-c3ccc(C(=O)N[C@H]4C[C@@H](O)[C@@H](O)NC(=O)[C@@H]5[C@@H](O)[C@@H](C)CN5C(=O)[C@H]([C@@H](C)O)NC(=O)[C@H]([C@H](O)[C@@H](O)c5ccc(O)cc5)NC(=O)[C@@H]5C[C@@H](O)CN5C(=O)[C@H]([C@@H](C)O)NC4=O)cc3)cc2)cc1` [ANIDULAFUNGIN] ({pTerphenylCO(4''-OnC5H11)}-[Orn(4R-OH,5R-OH)]T[Hyp][hTyr(3S-OH,4S-OH)]T[Pro(3S-OH,4S-Me)]; lactam 1-C), the MIC90 with Aspergillus fumigatus was found to be 0.03 µg/mL (≈ 0.0263 µM); in the data set with Aspergillus flavus, 0.08 µg/mL (≈ 0.0702 µM); in the data set with Candida it was 0.06 µg/mL (≈ 0.0526 µM). The same molecule came in with a Vd in data set [1] of 2.2 L/kg. This molecule registered a clearance in data set [2] of 1.4 mL/min/kg.
Consider `CC[C@H](C)C[C@H](C)CCCCCCCCC(=O)N[C@H]1C[C@@H](O)[C@@H](NCCN)NC(=O)[C@@H]2[C@@H](O)CCN2C(=O)[C@H]([C@H](O)CCN)NC(=O)[C@H]([C@H](O)[C@@H](O)c2ccc(O)cc2)NC(=O)[C@@H]2C[C@@H](O)CN2C(=O)[C@H]([C@@H](C)O)NC1=O` [CASPOFUNGIN], for which the Kp was 10.4 in data set [3], 12.4 in data set [4] and 10.7 in data set [5].
Regarding `CCCCCOc1ccc(-c2cc(-c3ccc(C(=O)N[C@H]4C[C@@H](O)[C@@H](O)NC(=O)[C@@H]5[C@@H](O)[C@@H](C)CN5C(=O)[C@H]([C@H](O)CC(N)=O)NC(=O)[C@H]([C@H](O)[C@@H](O)c5ccc(O)c(OS(=O)(=O)O)c5)NC(=O)[C@@H]5C[C@@H](O)CN5C(=O)[C@H]([C@@H](C)O)NC4=O)cc3)no2)cc1` [MICAFUNGIN] (X1-[Orn(4R-OH,5R-OH)]T[Hyp][hTyr(3S-OH,4S-OH,3'-OSO3H)][Gln(3R-OH)][Pro(3S-OH,4S-Me)]; lactam 1-C), the Kp in [6] was 3.6; in data set [7], 3.2; in [8] it was 7.8.
